Reference: paper PMC3806331 (Journal of natural products, 2013)
Read-outs that look alike come from different tables or passages of the source.

Legend:
[1] = test system: HT-29 human colon cancer cell line; assay: SRB cytotoxicity assay, HT-29; type: cell-based; conditions: HT-29, 72 h, read-out: IC50 HT-29 72 h
[2] = test system: quinone reductase in Hepa 1c1c7 murine hepatoma cell line; assay: Quinone reductase induction assay; type: cell-based; conditions: Mus musculus, Hepa-1c1c7, read-out: CD (concentration required to double quinone reductase activity), Hepa 1c1c7 cells; average ± SD, three independent experiments
[3] = test system: Raji human Burkitt's lymphoma cells; assay: MTS growth inhibition assay, Raji cells; type: cell-based
[4] = test system: immunodeficient female NCr nu/nu mice; assay: Toxicity to mice in the hollow fiber assay; type: in vivo
Summary of the method: (§1)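 HT-29 cells (1 × 10^6 per mL), alongside other human cancer lines, grown in hollow fibers implanted ip and sc in immunodeficient female NCr nu/nu mice. Test compound given by ip injection once daily: first run at 5, 10, 15, 30 mg/kg in 30% cyclodextrin; repeat run at 0.5, 1, 2 mg/kg. Positive controls: bortezomib 1 mg/kg ip (first run); paclitaxel 5 mg/kg ip (repeat run).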

[5] = test system: HT-29 human colon cancer cells; assay: In vivo hollow fiber assay, HT-29; conditions: HT-29 in hollow fibers in mice, any dose, ip once daily
Summary of the method: as §1

[6] = test system: 697 human acute lymphoblastic leukemia cells; assay: MTS growth inhibition assay, 697 cells; type: cell-based; conditions: read-out: IC50 values in 697 cells (range)

## COc1ccc2c(c1C1=COC(C)(C)C1=O)O[C@H](c1ccccc1)CC2=O [Compound 3, (2S)-2,3-dihydrotephroglabrin]
[1]
  IC50: > 10 µM
[2]
  EC (2-fold induction): < 10 µM
[3]; 48 h, read-out: IC50 Raji 48 h
  IC50: > 10 µM
[3]; 72 h, read-out: IC50 Raji 72 h
  IC50: > 10 µM

## COc1ccc2c(c1/C=C/C(C)(C)O)O[C@H](c1ccccc1)CC2=O [Compound 4, (2S)-2,3-dihydrotephroapollin C]
[1]
  IC50: > 10 µM
[3]; 48 h, read-out: IC50 Raji 48 h
  IC50: > 10 µM
[3]; 72 h, read-out: IC50 Raji 72 h
  IC50: > 10 µM

## COc1ccc2c(c1/C=C/C(C)(C)OC)O[C@H](c1ccccc1)CC2=O [Compound 6, (2S)-7-methoxy-8-(3-methoxy-3-methyl-but-1-enyl)flavanone]
[1]
  IC50: > 10 µM
[2]
  EC (2-fold induction): < 10 µM
[3]; 48 h, read-out: IC50 Raji 48 h
  IC50: > 10 µM
[3]; 72 h, read-out: IC50 Raji 72 h
  IC50: > 10 µM

## C=C(C)[C@H]1Cc2c(ccc3c2O[C@@H]2COc4cc(OC)c(OC)cc4[C@]2(O)C3=O)O1 [Compound 7, cis-(6aβ,12aβ)-hydroxyrotenone]
[4]; ip 0.5, 1 and 2 mg/kg once daily
  toxicity to mice: no noticeable toxicity
[4]; ip 5, 10, 15 and 30 mg/kg once daily
  lethality to mice: lethal
[5]
  net reduction of relative percent cell growth: No effect

## COc1cc2c(cc1OC)[C@]1(O)C(=O)c3ccc4c(c3O[C@@H]1CO2)C=CC(C)(C)O4 [Compound 9, tephrosin]
[6]
  IC50: 5.4 to 9 µM

## COc1cc2c(c(O)c1C(=O)/C=C/c1ccccc1)[C@H]1[C@@H](O2)OC(C)(C)[C@@H]1OC(C)=O [Compound 10, (+)-tephropurpurin]
[1]
  IC50: > 10 µM
[3]; 48 h, read-out: IC50 Raji 48 h
  IC50: > 10 µM
[3]; 72 h, read-out: IC50 Raji 72 h
  IC50: > 10 µM

## CC1(C)O[C@@H]2Oc3ccc(C(=O)/C=C/c4ccccc4)c(O)c3[C@@H]2[C@H]1O [Compound 11, (+)-tephrosone]
[1]
  IC50: > 10 µM
[3]; 48 h, read-out: IC50 Raji 48 h
  IC50: > 10 µM
[3]; 72 h, read-out: IC50 Raji 72 h
  IC50: > 10 µM
